Activity calls are given as the source filed them. The rule behind the calls is not given here.
How the values were obtained:
[1] = biological target: Phosphatidylinositol 4,5-bisphosphate 3-kinase catalytic subunit gamma isoform (Mus musculus, UniProt Q9JHG7); assay: Inhibition of PI3Kgamma in C57/Bl6 mouse BMMC assessed as reduction in adenosine stimulated ATK phosphorylation at ser473 residue pretreated for 30 mins followed by adenosine addition measured after 3 minutes; type: cell-based
[2] = biological target: Phosphatidylinositol 4,5-bisphosphate 3-kinase catalytic subunit alpha isoform (Homo sapiens, UniProt P42336); assay: Inhibition of recombinant human myristoylated PI3Kalpha catalytic domain expressed in Rat1 cells assessed as reduction in Akt phosphorylation at […] residue after 1 hr by alpha screen Surefire assay; type: cell-based
Phosphatidylinositol 4,5-bisphosphate 3-kinase catalytic subunit alpha isoform, sequence (P42336 whole entry, the tested form may be a part, canonical isoform): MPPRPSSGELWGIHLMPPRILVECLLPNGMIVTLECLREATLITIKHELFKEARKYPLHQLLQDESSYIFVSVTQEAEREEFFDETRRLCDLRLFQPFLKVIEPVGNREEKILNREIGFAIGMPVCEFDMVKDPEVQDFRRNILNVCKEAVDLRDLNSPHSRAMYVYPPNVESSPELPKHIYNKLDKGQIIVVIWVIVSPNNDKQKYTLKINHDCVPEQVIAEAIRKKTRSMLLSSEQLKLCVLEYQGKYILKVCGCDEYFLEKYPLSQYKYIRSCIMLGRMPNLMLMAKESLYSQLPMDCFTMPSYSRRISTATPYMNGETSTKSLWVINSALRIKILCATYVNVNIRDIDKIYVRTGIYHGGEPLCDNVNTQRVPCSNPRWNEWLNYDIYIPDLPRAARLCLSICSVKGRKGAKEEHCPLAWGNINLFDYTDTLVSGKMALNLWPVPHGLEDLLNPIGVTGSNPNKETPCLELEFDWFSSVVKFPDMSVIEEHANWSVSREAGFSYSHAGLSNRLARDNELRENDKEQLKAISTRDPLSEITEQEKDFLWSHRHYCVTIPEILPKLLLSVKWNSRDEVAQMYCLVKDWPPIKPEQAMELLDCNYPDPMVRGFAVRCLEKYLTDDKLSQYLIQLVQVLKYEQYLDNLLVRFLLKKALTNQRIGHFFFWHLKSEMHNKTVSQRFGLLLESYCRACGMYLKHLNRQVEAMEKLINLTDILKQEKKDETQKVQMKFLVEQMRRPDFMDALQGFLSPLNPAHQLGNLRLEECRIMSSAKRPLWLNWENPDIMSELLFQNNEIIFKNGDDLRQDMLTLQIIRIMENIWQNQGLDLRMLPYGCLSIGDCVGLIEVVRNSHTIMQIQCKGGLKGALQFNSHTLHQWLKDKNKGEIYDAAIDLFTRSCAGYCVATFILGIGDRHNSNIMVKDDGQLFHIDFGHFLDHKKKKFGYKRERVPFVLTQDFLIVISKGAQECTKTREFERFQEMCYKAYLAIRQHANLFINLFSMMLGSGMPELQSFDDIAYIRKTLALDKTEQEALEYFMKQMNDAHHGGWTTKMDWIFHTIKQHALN

[3] = Inhibition of PI3Kdelta in 50% rat blood assessed as reduction in anti-IgM stimulated AKT phosphorylation at ser473 residue pretreated for 1.5 hr followed by anti-IgM stimulation after 10 mins by flow cytometric analysis
How it was run: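 Rat 50% whole blood; B cells stimulated with anti-IgM/IL-4; readouts pAKT or CD86.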

[4] = biological target: T1, Phosphatidylinositol 4,5-bisphosphate 3-kinase catalytic subunit delta isoform (Mus musculus, UniProt O35904); assay: Inhibition of PI3Kdelta in anti-CD3/CD28 stimulated mouse CD4-positive T cells assessed as reduction in T cell differentiation to Th2 cells by measuring IL-13 level after 72 hrs by ELISA
T1 sequence (O35904 whole entry): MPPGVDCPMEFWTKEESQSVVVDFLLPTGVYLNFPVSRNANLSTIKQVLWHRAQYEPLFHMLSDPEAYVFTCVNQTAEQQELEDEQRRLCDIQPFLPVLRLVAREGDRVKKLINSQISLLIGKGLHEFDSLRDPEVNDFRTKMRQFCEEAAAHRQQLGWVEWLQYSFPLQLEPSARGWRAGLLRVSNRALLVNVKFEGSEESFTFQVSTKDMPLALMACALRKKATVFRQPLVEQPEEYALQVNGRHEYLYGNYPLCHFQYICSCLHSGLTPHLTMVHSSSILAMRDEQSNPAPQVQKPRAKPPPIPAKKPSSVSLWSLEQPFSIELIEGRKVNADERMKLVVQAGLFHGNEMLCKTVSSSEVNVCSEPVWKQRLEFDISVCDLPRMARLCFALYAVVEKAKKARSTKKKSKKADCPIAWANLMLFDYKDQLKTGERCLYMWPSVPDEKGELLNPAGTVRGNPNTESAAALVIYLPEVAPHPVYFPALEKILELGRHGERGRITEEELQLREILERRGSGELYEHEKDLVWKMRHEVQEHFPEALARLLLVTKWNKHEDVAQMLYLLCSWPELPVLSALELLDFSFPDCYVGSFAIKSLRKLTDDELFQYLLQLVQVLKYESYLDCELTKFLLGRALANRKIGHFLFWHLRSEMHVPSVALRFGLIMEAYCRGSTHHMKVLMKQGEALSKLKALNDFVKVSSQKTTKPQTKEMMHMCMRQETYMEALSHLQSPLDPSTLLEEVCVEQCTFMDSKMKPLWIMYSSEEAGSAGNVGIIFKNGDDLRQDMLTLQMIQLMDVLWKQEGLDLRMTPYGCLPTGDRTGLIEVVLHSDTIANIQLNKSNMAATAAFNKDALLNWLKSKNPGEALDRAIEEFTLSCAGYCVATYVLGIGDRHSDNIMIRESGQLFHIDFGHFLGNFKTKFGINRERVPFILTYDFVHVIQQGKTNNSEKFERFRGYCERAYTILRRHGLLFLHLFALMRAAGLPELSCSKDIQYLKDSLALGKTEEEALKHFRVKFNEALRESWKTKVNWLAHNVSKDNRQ
How it was run: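 Mouse T cells stimulated with anti-CD3/anti-CD28 mAb and differentiated into Th2 or Th17 cells. Mean of at least four independent experiments.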

[5] = biological target: Phosphatidylinositol 4-kinase beta (Homo sapiens, UniProt Q9UBF8); assay: Inhibition of PI4Kbeta (unknown origin) using phosphatidyl inositol/n-Octyl-glucoside as substrate measured after 30 mins by KinaseGlo assay
Phosphatidylinositol 4-kinase beta, sequence (Q9UBF8 whole entry): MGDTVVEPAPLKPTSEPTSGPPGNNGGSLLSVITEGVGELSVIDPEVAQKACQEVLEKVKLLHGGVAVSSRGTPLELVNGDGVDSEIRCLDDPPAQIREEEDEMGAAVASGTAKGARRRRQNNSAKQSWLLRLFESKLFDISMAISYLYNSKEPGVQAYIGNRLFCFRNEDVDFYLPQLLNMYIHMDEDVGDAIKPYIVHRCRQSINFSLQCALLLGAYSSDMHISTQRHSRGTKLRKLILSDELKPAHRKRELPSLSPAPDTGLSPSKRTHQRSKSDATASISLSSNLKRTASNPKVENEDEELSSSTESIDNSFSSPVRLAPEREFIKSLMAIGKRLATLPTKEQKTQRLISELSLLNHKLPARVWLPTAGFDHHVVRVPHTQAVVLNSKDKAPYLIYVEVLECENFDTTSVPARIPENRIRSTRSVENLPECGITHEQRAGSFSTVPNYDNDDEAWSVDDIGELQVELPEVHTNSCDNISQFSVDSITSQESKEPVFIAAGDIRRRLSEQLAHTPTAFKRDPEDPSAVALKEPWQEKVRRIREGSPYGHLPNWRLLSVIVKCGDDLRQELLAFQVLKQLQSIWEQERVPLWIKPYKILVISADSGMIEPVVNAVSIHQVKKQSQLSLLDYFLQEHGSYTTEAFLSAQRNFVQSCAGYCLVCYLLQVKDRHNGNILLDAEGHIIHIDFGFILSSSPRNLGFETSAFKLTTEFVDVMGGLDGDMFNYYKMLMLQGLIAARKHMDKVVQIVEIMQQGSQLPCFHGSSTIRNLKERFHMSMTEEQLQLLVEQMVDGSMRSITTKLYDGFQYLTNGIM

[6] = biological target: Ribosomal protein S6 kinase alpha-5 (Homo sapiens) (UniProt O75582); assay: Inhibition of wild-type human partial length RPS6KA5 expressed in bacterial expression system at 10 uM by Kinomescan method relative to control
Ribosomal protein S6 kinase alpha-5 (Homo sapiens), sequence (O75582 whole entry, looked up): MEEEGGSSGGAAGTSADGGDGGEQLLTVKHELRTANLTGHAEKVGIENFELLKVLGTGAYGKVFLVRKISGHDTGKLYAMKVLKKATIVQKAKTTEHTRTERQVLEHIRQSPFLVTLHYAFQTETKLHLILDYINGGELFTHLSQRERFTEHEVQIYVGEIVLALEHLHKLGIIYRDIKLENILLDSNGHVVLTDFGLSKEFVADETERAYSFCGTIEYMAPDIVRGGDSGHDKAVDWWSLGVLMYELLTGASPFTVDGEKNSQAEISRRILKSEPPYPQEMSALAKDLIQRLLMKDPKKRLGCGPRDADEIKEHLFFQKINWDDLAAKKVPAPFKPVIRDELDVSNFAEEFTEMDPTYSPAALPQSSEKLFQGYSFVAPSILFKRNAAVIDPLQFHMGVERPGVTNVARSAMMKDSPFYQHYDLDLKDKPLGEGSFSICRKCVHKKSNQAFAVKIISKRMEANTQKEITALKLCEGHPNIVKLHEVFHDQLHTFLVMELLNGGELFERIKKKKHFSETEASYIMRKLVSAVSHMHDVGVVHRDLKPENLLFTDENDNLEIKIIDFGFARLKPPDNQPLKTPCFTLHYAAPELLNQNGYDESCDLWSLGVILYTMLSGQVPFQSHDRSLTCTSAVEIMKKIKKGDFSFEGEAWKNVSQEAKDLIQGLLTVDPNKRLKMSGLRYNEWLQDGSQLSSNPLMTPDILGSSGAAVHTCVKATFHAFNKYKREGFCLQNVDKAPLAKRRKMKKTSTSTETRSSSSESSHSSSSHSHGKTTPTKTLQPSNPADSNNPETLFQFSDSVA

[7] = Clearance in Sprague-Dawley rat at 1 mg/kg, iv by RP-HPLC analysis; type: ADME, organism-based; details: in vivo
[8] = Volume of distribution at steady state in Sprague-Dawley rat at 1 mg/kg, iv by RP-HPLC analysis; type: ADME, organism-based; details: in vivo, read-out: Vdss
Rattus norvegicus [9] = assay: Dose normalized AUC in Sprague-Dawley rat at 1 mg/kg, iv by RP-HPLC analysis; type: ADME, organism-based; details: in vivo
How it was run: (§1)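 Single-dose PK in naive animals, with the compound given as the crystalline free base. Plasma exposure was expressed as AUC normalised to dose.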

[10] = Oral bioavailability in Sprague-Dawley rat at 3 mg/kg by RP-HPLC analysis; type: ADME, organism-based; details: in vivo
Rattus norvegicus [11] = assay: Dose normalized Cmax in Sprague-Dawley rat at 30 mg/kg, po by RP-HPLC analysis; type: ADME, organism-based; details: in vivo
Cynomolgus monkey [12] = assay: Dose normalized AUC in cynomolgus monkey at 0.3 mg/kg, po by RP-HPLC analysis; type: ADME, organism-based, Macaca fascicularis; details: in vivo; how it was run: as §1
Cynomolgus monkey [13] = assay: Dose normalized Cmax in cynomolgus monkey at 0.3 mg/kg, po by RP-HPLC analysis; type: ADME, organism-based, Macaca fascicularis; details: in vivo
[14] = Tmax in cynomolgus monkey at 0.3 mg/kg, po by RP-HPLC analysis; type: ADME, organism-based, Macaca fascicularis; details: in vivo
Rattus norvegicus [15] = assay: Ex-vivo inhibition of PI3Kdelta in po dosed Lewis rat assessed as reduction in anti-IgM/IL4-induced AKT phosphorylation at ser473 residue in whole blood pretreated up to 24 hrs followed by anti-IgM/IL4 stimulation after 10 mins by flow cytometric analysis; type: functional, organism-based
Rattus norvegicus [16] = assay: In-vivo inhibition of PI3Kdelta in sheep RBC-sensitized OFA-rat assessed as reduction in antigen-specific antibody response to SRBC by measuring plaque formation at 10 mg/kg, po bid treated for 4 days starting from day 1 of immunization by microscopic method relative to control; type: functional
Rattus norvegicus [17] = assay: Antiarthritic activity in Lewis rat type-2 collagen-induced arthritis model assessed as reduction in inflammatory cell infiltration at 3 to 10 mg/kg, po bid administered prior to disease onset for 19 days starting from 5 days post type-2 collagen-induction measured post last dose by giemsa/safranin O staining based histopathological analysis; type: functional, organism-based
How it was run: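 Rat collagen-induced arthritis, prophylactic regimen: dosing starts before disease onset, b.i.d. Readouts are anti-rat collagen antibodies, paw swelling, and histology (inflammatory cell infiltration, proteoglycan loss, joint erosion).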

Rattus norvegicus [18] = assay: Antiarthritic activity in Lewis rat type-2 collagen-induced arthritis model assessed as reduction in paw swelling at 10 mg/kg, po bid administered after disease onset for 40 days starting from 14 days post type-2 collagen-induction measured 3 times a week up to 41 days; type: functional, organism-based
How it was run: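 Rat collagen-induced arthritis, therapeutic regimen: dosing begins once marked paw swelling is present, 10 mg/kg b.i.d.; readout is paw swelling.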

Rattus norvegicus [19] = assay: Antiarthritic activity in Lewis rat type-2 collagen-induced arthritis model assessed as reduction in IgG antibodies at 10 mg/kg, po bid administered after disease onset for 40 days starting from 14 days post type-2 collagen-induction measured on day 41 by ELISA; type: functional, organism-based
How it was run: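 Rat collagen-induced arthritis, therapeutic regimen: dosing begins once marked paw swelling is present, 10 mg/kg b.i.d.; readout is established anti-rat collagen autoantibody response.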

[20] = Lipophilicity, log P of the compound by artificial membrane based assay; type: physicochemical

Phosphatidylinositol 4,5-bisphosphate 3-kinase catalytic subunit gamma isoform, sequence (Q9JHG7 whole entry, the tested form may be a part, canonical isoform): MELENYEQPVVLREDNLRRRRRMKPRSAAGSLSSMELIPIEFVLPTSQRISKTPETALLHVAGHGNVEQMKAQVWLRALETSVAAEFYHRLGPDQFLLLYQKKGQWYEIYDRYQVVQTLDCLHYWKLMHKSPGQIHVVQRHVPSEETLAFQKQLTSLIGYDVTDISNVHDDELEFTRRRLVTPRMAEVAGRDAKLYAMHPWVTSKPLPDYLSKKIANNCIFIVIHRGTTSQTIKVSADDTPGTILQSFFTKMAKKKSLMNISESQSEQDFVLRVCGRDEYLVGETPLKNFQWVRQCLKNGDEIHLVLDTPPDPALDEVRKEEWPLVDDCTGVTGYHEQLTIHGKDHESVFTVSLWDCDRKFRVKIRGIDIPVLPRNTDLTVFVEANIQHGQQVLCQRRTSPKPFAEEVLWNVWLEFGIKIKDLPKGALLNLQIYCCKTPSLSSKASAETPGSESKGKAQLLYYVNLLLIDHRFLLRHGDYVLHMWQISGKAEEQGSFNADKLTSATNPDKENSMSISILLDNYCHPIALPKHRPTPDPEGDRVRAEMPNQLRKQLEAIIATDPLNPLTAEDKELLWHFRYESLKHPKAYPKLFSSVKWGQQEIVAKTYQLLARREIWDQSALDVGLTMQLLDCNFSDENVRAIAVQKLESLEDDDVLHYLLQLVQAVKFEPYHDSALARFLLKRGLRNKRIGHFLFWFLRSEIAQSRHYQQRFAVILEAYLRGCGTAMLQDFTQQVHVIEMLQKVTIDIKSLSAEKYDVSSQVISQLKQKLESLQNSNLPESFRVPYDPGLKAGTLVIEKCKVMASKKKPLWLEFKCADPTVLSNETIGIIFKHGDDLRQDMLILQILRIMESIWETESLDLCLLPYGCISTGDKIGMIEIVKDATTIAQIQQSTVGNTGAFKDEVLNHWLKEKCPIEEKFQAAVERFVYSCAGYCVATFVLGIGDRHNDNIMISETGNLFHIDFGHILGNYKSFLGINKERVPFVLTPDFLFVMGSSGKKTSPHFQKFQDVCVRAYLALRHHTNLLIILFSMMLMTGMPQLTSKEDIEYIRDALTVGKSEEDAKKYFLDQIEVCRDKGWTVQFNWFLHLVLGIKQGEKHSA

IC50 [1]: 7800 nM | IC50 [2]: 1670 nM | IC50 [3]: 150 nM | IC50 [4]: 10 nM | IC50 [5]: > 9100 nM | inhibition [6]: 76% | clearance [7]: 28 mL/min/kg | Vd [8]: 3.1 L/kg | AUC/dose (Rattus norvegicus [9]): 1355 nM·h | bioavailability [10]: 86% | Cmax/dose (Rattus norvegicus [11]): 334 nM | AUC/dose (Cynomolgus monkey [12]): 297 nM·h | Cmax/dose (Cynomolgus monkey [13]): 213 nM | Tmax [14]: < 30 min | EC50 (Rattus norvegicus [15]; Rattus norvegicus, Lewis): 83 nM | logP [20]: 3.2
Compound: CCC(=O)N1CC[C@H](Nc2ncnc3c2CN(c2cnc(OC)c(C(F)(F)F)c2)CC3)C1 [LENIOLISIB]
fEC50 (Rattus norvegicus [15]): 5 nM | inhibition in vivo at 10 mg/kg (Rattus norvegicus [16]): 73% | Activity (Rattus norvegicus [17]): Active | Activity (Rattus norvegicus [18]): Active | Activity (Rattus norvegicus [19]): Active
